# Results as given in ChEMBL document CHEMBL5252546, “Salutaxel, a Conjugate of Docetaxel and a Muramyl Dipeptide (MDP) Analogue, Acts as Multifunctional Prodrug That Inhibits Tumor Growth and Metastasis” (J Med Chem, 2018).
# pIC50: −log10 of the molar value. Activity calls are given as the source filed them. The calls are words filed in the database; no cut-off is given here.
# Tests used:
# [1] = Drug metabolism in rat plasma assessed as metabolite MDA-205 formation at 4 mg/kg,iv measured after 24 hrs; format: ADME, organism-based; settings: in vivo
# [2] = Prodrug conversion in mouse tumor implanted with mouse 4T1 cells assessed as MRT of docetaxel at 4 mg/kg,iv measured upto 72 hrs; format: ADME, organism-based, Neoplasm; settings: in vivo
# [3] = Volume of distribution at steady state in female Beagle dog at 4 mg/kg,iv measured upto 24 hrs; format: ADME, organism-based, Canis lupus familiaris; settings: in vivo, read-out: Vdss
# [4] = Volume of distribution at steady state in Beagle dog at 4 mg/kg,iv measured upto 24 hrs; format: ADME, organism-based, Canis lupus familiaris; settings: in vivo, read-out: Vdss
# [5] = Volume of distribution at steady state in female Beagle dog at 2 mg/kg,iv measured upto 24 hrs; format: ADME, organism-based, Canis lupus familiaris; settings: in vivo, read-out: Vdss
# [6] = Volume of distribution at steady state in female rat at 2 mg/kg,iv measured upto 24 hrs; format: ADME, organism-based; settings: in vivo, read-out: Vdss
# [7] = Clearance in Beagle dog at 1 mg/kg,iv measured upto 24 hrs; format: ADME, organism-based, Canis lupus familiaris; settings: in vivo
# Summary of the method: (§1)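 Beagle dogs were given a single iv infusion at 1, 2 or 4 mg/kg. Plasma parent drug and released docetaxel were followed over time. Cmax, Tmax, AUC, MRT, t1/2, CL and Vss were reported by sex and for all dogs combined.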
# [8] = Clearance in male rat at 2 mg/kg,iv measured upto 24 hrs; format: ADME, organism-based; settings: in vivo
# Summary of the method: (§2)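 Rats were given a single iv injection at 2, 4 or 8 mg/kg. Plasma parent drug and released docetaxel were followed over time. Cmax, Tmax, AUC, MRT, t1/2, CL and Vss were reported for males, females and all animals combined.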
# [9] = Half life in male Beagle dog at 4 mg/kg,iv measured upto 24 hrs; format: ADME, organism-based, Canis lupus familiaris; settings: in vivo
# [10] = MRT (0 to infinity) in female rat at 2 mg/kg,iv measured upto 24 hrs; format: ADME, organism-based; settings: in vivo
# [11] = AUC (0-t) in female rat at 8 mg/kg,iv measured upto 24 hrs; format: ADME, organism-based; design: dose 8 mg/kg, time < 24 hrs, route iv; settings: in vivo
# Summary of the method: (§3)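 Single iv dose: rats 2, 4 or 8 mg/kg by intravenous injection; Beagle dogs 1, 2 or 4 mg/kg by intravenous infusion. Plasma concentration–time data were analysed by sex and pooled. Reported parameters: Cmax, Tmax, AUC0−t, AUC0−∞, MRT0−∞, t1/2, CL, Vss, given as mean ± SD.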
# [12] = AUC (0-t) in rat at 4 mg/kg,iv measured upto 24 hrs; format: ADME, organism-based; design: time < 24 hrs, dose 4 mg/kg, route iv; settings: in vivo; summary of the method: as §3
# [13] = Cmax in male rat at 2 mg/kg,iv measured upto 24 hrs; format: ADME, organism-based; design: time < 24 hrs, dose 2 mg/kg, route iv; settings: in vivo; summary of the method: as §2
# [14] = Cmax in rat at 4 mg/kg,iv measured upto 24 hrs; format: ADME, organism-based; design: dose 4 mg/kg, time < 24 hrs, route iv; settings: in vivo; summary of the method: as §2
# [15] = Cmax in female Beagle dog at 1 mg/kg,iv measured upto 24 hrs; format: ADME, organism-based, Canis lupus familiaris; design: dose 1 mg/kg, time < 24 hrs, route iv; settings: in vivo; summary of the method: as §1
# [16] = Toxicity in BALB/c mouse xenografted with human NCI-H1975 cells assessed as side effects at 10 mg/kg,iv administrated once per week for 3 weeks; format: organism-based; settings: in vivo, 504 h
# NCI-H1975 = assay: Antitumor activity against human NCI-H1975 cells xenografted with BALB/c mouse assessed as inhibition of tumor growth at 10 mg/kg,iv administrated once per week for 3 weeks; format: functional, organism-based
# Summary of the method: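 BALB/c nu/nu mice given subcutaneous human tumour cells in the right flank; dosing began at about 100–120 mm3 mean volume; iv once weekly for 3 weeks, with equimolar parent drug as positive control; tumour volume and weight measured; n = 8, mean ± SEM, ANOVA and Student's t test.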
# [17] = Toxicity in Beagle dog assessed as decrease in blood pressure at 1 to 4 mg/kg,iv; format: organism-based, Canis lupus familiaris; settings: in vivo, dose 1-4 mg/kg
# [18] = Stability in dog hepatocyte assessed as compound remaining at 3 uM incubated upto 120 mins; format: ADME, cell-based, Canis lupus familiaris; settings: hepatocytes, 2 h
# MCF7 = assay: Antiproliferative activity against human MCF7 cells assessed inhibition of cell growth incubated for 72 hrs by SRB assay; format: functional, cell-based; settings: MCF7, 72 h
# KM12 = assay: Antiproliferative activity against human KM12 cells assessed inhibition of cell growth incubated for 72 hrs by SRB assay; format: functional, cell-based; settings: KM12, 72 h
# [19] = Toxicity in Beagle dog assessed as facial swelling at 3 to 18 mg/kg,iv measured upto 24 hrs; format: organism-based, Canis lupus familiaris; settings: in vivo, dose 3-18 mg/kg
# 4T1 [20] = assay: Antitumor activity against mouse 4T1 cells implanted in BALB/c mouse assessed as decrease in serum TIMP-1 level at 10 mg/kg,iv administrated once per week for 4 weeks by ELISA; format: functional, organism-based
# Summary of the method: (§4)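 4T1 fat-pad model in BALB/c mice, iv 5–20 mg/kg once weekly for 4 weeks, with vehicle and naive groups; serum MMP9, TIMP-1, IL-6 and S100A9 measured by mouse ELISA kits.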
# 4T1 [21] = assay: Antitumor activity against mouse 4T1 cells implanted in BALB/c mouse assessed as decrease in serum IL-6 level at 5 mg/kg,iv administrated once per week for 4 weeks by ELISA; format: functional, organism-based; summary of the method: as §4
# 4T1 [22] = assay: Antitumor activity against mouse 4T1 cells implanted in BALB/c mouse assessed as decrease in serum IL-6 level at 10 mg/kg,iv administrated once per week for 4 weeks by ELISA; format: functional, organism-based; summary of the method: as §4
# 4T1 [23] = assay: Antitumor activity against mouse 4T1 cells implanted in BALB/c mouse assessed as decrease in serum S100A9 level at 20 mg/kg,iv administrated once per week for 4 weeks by ELISA; format: functional, organism-based; summary of the method: as §4
# 4T1 [24] = assay: Antitumor activity against mouse 4T1 cells implanted in BALB/c mouse assessed as increase in tumor NOD1 expression level at 5 to 20 mg/kg,iv administrated once per week for 4 weeks by western blot assay; format: functional, organism-based; settings: dose 5-20 mg/kg
# Summary of the method: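 4T1 fat-pad model in BALB/c mice, iv once weekly for 4 weeks; MMP9, MMP2 and NOD1 in spleen, lung and tumour by western blot, β-actin loading control; bands averaged over five mice per group, representative of two independent experiments.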
# 4T1 [25] = assay: Antitumor activity against mouse 4T1 cells implanted in BALB/c mouse assessed as decrease in neutrophil in peripheral blood at 20 mg/kg,iv administrated qd for 2 days by blood smear staining microscopic analysis; format: functional, organism-based; settings: time 2.0 day
# Summary of the method: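 Day 19 after 4T1 implantation, mice randomised into five groups; iv vehicle or 20 mg/kg plus ip C12-iE-DAP (50 μg/mouse) and MDP (100 μg/mouse) once daily for 2 days; blood taken 6 h later; neutrophils/leukocytes counted on stained blood smears at 1000× light microscopy.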
# [26] = Toxicity in BALB/c mouse xenografted with human MDA-MB-231 cells assessed as side effects at 5.7 mg/kg,iv administrated once per week for 3 weeks; format: organism-based; settings: in vivo, 504 h
# Summary of the method: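 Nude BALB/c nu/nu mice received subcutaneous human tumour cells into the right flank. Dosing started at mean tumour volume of 100–120 mm3, iv once weekly for 3 weeks; the taxane arm was an equimolar control. Body weight and overt side effects were monitored. Mean ± SEM, n = 8.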
# 4T1 [27] = assay: Antitumor activity against mouse 4T1 cells implanted in BALB/c mouse assessed as decrease in spleen MDSC cells at 5.7 mg/kg,iv administrated in presence of compound 5b measured after 28 days (reference value: 38%); format: functional; design: scale not given: the % may be the effect or the level left; settings: time 28 day
# Summary of the method: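 Splenocytes taken from 4T1 fat-pad tumor-bearing BALB/c mice after 28 days of tumor growth with weekly iv dosing. Cells stained with anti-CD11b PE and anti-Gr-1 FITC, and the Gr-1+CD11b+ percentage scored by flow cytometry. Eight mice per treated group, five naive. Mean ± SEM.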
structure (smiles),measurement,setting,value
CC(=O)O[C@@]12CO[C@@H]1C[C@H](O)[C@@]1(C)C(=O)[C@H](O)C3=C(C)[C@@H](OC(=O)[C@H](OC(=O)CCC(=O)NCCCC[C@H](NC(=O)CC[C@@H](NC(=O)[C@H](C)NC(=O)/C=C/c4ccc(F)cc4Cl)C(N)=O)C(=O)O)[C@@H](NC(=O)OC(C)(C)C)c4ccccc4)C[C@@](O)([C@@H](OC(=O)c4ccccc4)[C@H]21)C3(C)C,Drug metabolism,[1],Metabolite_Detected
same,MRT,[2],87.4 h
same,Vd,[3],0.087 L/kg
same,Vd,[4],0.08 L/kg
same,Vd,[5],0.077 L/kg
same,Vd,[6],0.067 L/kg
same,clearance,[7],11.5 mL/min/kg
same,clearance,[8],5.58 mL/min/kg
same,half-life,[9],36.6 min
same,MRT inf,[10],8.64 min
same,AUC(0-t) at 24 h,[11],39300 ng·h/mL
same,AUC(0-t) at 24 h,[12],16900 ng·h/mL
same,Cmax,[13],15800 ng/mL
same,Cmax,[14],34200 ng/mL
same,Cmax,[15],4020 ng/mL
same,Activity,[16],Non-Toxic
same,inhibition,NCI-H1975,Active
same,Activity,[17],Toxic
same,Stability,[18],Stable
same,pIC50,MCF7,7.79
same,pIC50,KM12,7.79
same,Activity,[19],Toxic
same,Activity,4T1 [20],Active
same,Activity,4T1 [21],Active
same,Activity,4T1 [22],Active
same,Activity,4T1 [23],Active
same,Activity,4T1 [24],inactive
same,Activity,4T1 [25],Active
CC(=O)O[C@@]12CO[C@@H]1C[C@H](O)[C@@]1(C)C(=O)[C@H](O)C3=C(C)[C@@H](OC(=O)[C@H](O)[C@@H](NC(=O)OC(C)(C)C)c4ccccc4)C[C@@](O)([C@@H](OC(=O)c4ccccc4)[C@H]21)C3(C)C [DOCETAXEL ANHYDROUS],Activity,[26],Non-Toxic
same,Activity,4T1 [27],32.1%
